The nature of data set [1]: Hemolytic activity in human RBC at 100 ug/ml after 1 hr relative to control. It counts as ADME, cell-based, Erythrocyte. The following applies: red blood cells (erythrocytes), read-out: Activity.
A short description of data set [2]: Cytotoxicity against mouse NIH/3T3 cells after 72 hrs by MTT assay. The format is cell-based, NIH3T3. The following applies: read-out: TD50. Background: Tetrazolium dyes change colour on reduction, which living cells bring about.
A short description of data set [3]: Selectivity index, ratio of TD50 for mouse NIH/3T3 cells to MIC>90 for Cryptococcus neoformans H99S serotype A. It counts as toxicity. The following applies: read-out: Selectivity Index.
The nature of data set [4]: Selectivity index, ratio of HC10 for human RBC to MIC>90 for Cryptococcus neoformans H99S serotype A. The format is toxicity. The following applies: red blood cells, read-out: Selectivity Index.
Data set [5] can be described thus: Selectivity index, ratio of TD50 for human HepG2 cells to MIC>90 for Cryptococcus neoformans H99S serotype A. Conditions: read-out: Selectivity Index. The format is toxicity.
Data set [6] can be described thus: Cytotoxicity against human HepG2 cells after 72 hrs by MTT assay. The format is cell-based. The following applies: read-out: TD50.
The subject of another data set is Erythrocyte. The data set is described as follows: Hemolytic activity in human RBC after 1 hr. The format is ADME, cell-based. The procedure, abridged: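 Hemolysis of human red blood cells is reported as HC10, the concentration giving 10% hemolysis, in µg/mL.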
In another data set the test system is Cryptococcus neoformans. The data set is described as follows: Antifungal activity against Cryptococcus neoformans H99S serotype A after 72 hrs by presto blue dye based CLSI method. It counts as functional, Cryptococcus neoformans var. grubii H99S.

Converted amounts (≈) assume the structure as drawn. A value given as a limit tells only on which side of the number the result lay.

As a reminder, the MIC90 is the lowest concentration that inhibits either 90% of growth or 90% of the strains tested, depending on the study. A higher MIC90 goes with weaker potency.

On to `CCCCCCCCCCCCCNCC(=O)N(CCCCN)CC(=O)N(CC(N)=O)Cc1ccco1`, for which, in data set [1], the hemolysis at 1 h, 100 ug/ml was 30.4%. Moreover, the results for the CC50 at 72 h in data set [2] and in data set [6] were 48.6 µg/mL (≈ 93.1 µM) and 56.2 µg/mL (≈ 108 µM), respectively. The results for the selectivity ratio in data set [3], in data set [4] and in data set [5] were 8, 9 and 9, respectively. For the same molecule, the HC10 with Erythrocyte was determined as 56.6 µg/mL. This molecule also registered an MIC90 against Cryptococcus neoformans of 6.3 µg/mL (≈ 12.1 µM).
`CCCCCCCCCCCCCNCC(=O)N(CCN)CC(=O)N(CC(N)=O)Cc1cccs1`: the selectivity ratio in data set [5] is 6. Further, the CC50 at 72 h in data set [6] amounted to 40.5 µg/mL (≈ 79.4 µM). In addition, the MIC90 against Cryptococcus neoformans stood at 6.25 µg/mL (≈ 12.3 µM).
Take `CCCCCCCCCCCCCNCC(=O)N(CCCCN)CC(=O)N(CC(N)=O)Cc1ncc[nH]1`: the selectivity ratio in data set [5] turned out to be 6. Further, the CC50 at 72 h in data set [6] came to 147 µg/mL (≈ 282 µM). Further, the MIC90 against Cryptococcus neoformans was 25 µg/mL (≈ 47.9 µM).
As for `CC(C)=CCC/C(C)=C/CC/C(C)=C/CNCC(=O)N(CCCCN)CC(=O)N(CCCn1ccnc1)CC(N)=O`, in the data set on Cryptococcus neoformans, the MIC90 amounted to 100 µg/mL (≈ 175 µM).
For `CCCCCCCCCCCCCCCCNCC(=O)N(CCCCN)CC(=O)N(CC(N)=O)Cc1ccco1`, in data set [5], the selectivity ratio was determined as 13. Also, the CC50 at 72 h in data set [6] was found to be 40.4 µg/mL (≈ 71.7 µM). The molecule also gave an MIC90 against Cryptococcus neoformans of 3.13 µg/mL (≈ 5.55 µM).
In the same order, the values of `CCCCCCCCCCCCCNCC(=O)N(CCCCN)CC(=O)N(CC(N)=O)Cc1ccccc1` are 17, 52.2 µg/mL (≈ 98.2 µM) and 3.13 µg/mL (≈ 5.89 µM).
Turning to `CCCCCCCCCCCCCNCC(=O)N(CCCNC(=N)N)CC(=O)N(CC(N)=O)Cc1cccs1`, the selectivity ratio in data set [5] was determined as 3. Further, the CC50 at 72 h in data set [6] stood at 40.8 µg/mL (≈ 72.1 µM). The molecule also displayed an MIC90 against Cryptococcus neoformans of 12.5 µg/mL (≈ 22.1 µM).
`CCCCCCCCCCCCCNCC(=O)N(CCCCN)CC(=O)N(CC(N)=O)CC1CCCO1` (centres undefined): the selectivity ratio in data set [5] was 14. For the same molecule, the CC50 at 72 h in data set [6] worked out at 170 µg/mL (≈ 324 µM). In the data set on Cryptococcus neoformans, the MIC90 amounted to 12.5 µg/mL (≈ 23.8 µM).
`CCCCCCCCNCC(=O)N(CCCCN)CC(=O)N(CC(N)=O)Cc1ccco1`: the MIC90 in the data set with Cryptococcus neoformans was more than 800 µg/mL.
With `CCCCCCCCCCCCCNCC(=O)N(CCCCN)CC(=O)N(CCc1c[nH]c2ccccc12)CC(N)=O`, in data set [5], the selectivity ratio was determined as 14. The CC50 at 72 h in data set [6] amounted to 42.7 µg/mL (≈ 73 µM). This molecule also had an MIC90 in the data set with Cryptococcus neoformans of 3.13 µg/mL (≈ 5.35 µM).
For the molecule `CNCC(=O)N(CCCCN)CC(=O)N(CC(N)=O)Cc1ccco1`, the CC50 at 72 h in data set [6] is more than 800 µg/mL. For the same molecule, in the data set on Cryptococcus neoformans, the MIC90 was more than 400 µg/mL.
As for `CCCCCCCCCCCCCNCC(=O)N(CCCC[N+](C)(C)C)CC(=O)N(CC(N)=O)Cc1cccs1`, the hemolysis at 1 h, 100 ug/ml in data set [1] is 46%. The CC50 at 72 h in data set [2] came to 115 µg/mL; in data set [6] it was 91.2 µg/mL. Also, the HC10 in the data set with Erythrocyte came out at 42.6 µg/mL. The MIC90 in the data set on Cryptococcus neoformans worked out at 3.13 µg/mL.
With `CC(C)=CCC/C(C)=C/CNCC(=O)N(CCCCN)CC(=O)N(CC(N)=O)Cc1ccco1`, the MIC90 in the data set on Cryptococcus neoformans worked out at 400 µg/mL (≈ 841 µM).
With `CC(C)=CCC/C(C)=C/CC/C(C)=C/CNCC(=O)N(CCCCN)CC(=O)N(CCc1c[nH]c2ccccc12)CC(N)=O`, the MIC90 in the data set with Cryptococcus neoformans was determined as 100 µg/mL (≈ 165 µM).
Take `CCCCCCCCCCCCCNCC(=O)N(CCCCN)CC(=O)N(C)CC(N)=O`: the selectivity ratio in data set [5] worked out at 1. Moreover, in data set [6], the CC50 at 72 h worked out at 54.3 µg/mL (≈ 119 µM). In the data set on Cryptococcus neoformans, this molecule displayed an MIC90 of 50 µg/mL (≈ 110 µM).
`CCCCCCCCCCCCCNCC(=O)N(CCCCCCN)CC(=O)N(CC(N)=O)Cc1cccs1`: the selectivity ratio in data set [5] stood at 18. For the same molecule, the CC50 at 72 h in data set [6] was 56.2 µg/mL (≈ 99.3 µM). The molecule also registered an MIC90 against Cryptococcus neoformans of 3.13 µg/mL (≈ 5.53 µM).
Consider `CCCCCCCCCCCCCNCC(=O)N(CCCN)CC(=O)N(CC(N)=O)Cc1cccs1`, for which the selectivity ratio in data set [5] is 15. The CC50 at 72 h in data set [6] was 47.3 µg/mL (≈ 90.3 µM). Also, the MIC90 against Cryptococcus neoformans was 3.13 µg/mL (≈ 5.98 µM).
Turning to `CCCCCCCCCCCCCNCC(=O)N(CCCCN)CC(=O)N(CC(N)=O)Cc1cccs1`, the hemolysis at 1 h, 100 ug/ml in data set [1] was 48.6%. Further, the CC50 at 72 h in data set [2] stood at 65.9 µg/mL (≈ 123 µM); in data set [6], 79.3 µg/mL (≈ 147 µM). For the same molecule, the values for the selectivity ratio in data set [3], in data set [4] and in data set [5] were 21, 12 and 25, respectively. The HC10 in the data set with Erythrocyte came to 37.2 µg/mL. The molecule further had an MIC90 in the data set on Cryptococcus neoformans of 3.13 µg/mL (≈ 5.82 µM).
Molecule `CC(C)=CCC/C(C)=C/CC/C(C)=C/CNCC(=O)N(CCCCN)CC(=O)N(CC(N)=O)Cc1cccs1` had an MIC90 against Cryptococcus neoformans of 400 µg/mL (≈ 715 µM).
The same measure, in the same setting: the same measure for `CCCCCCCCCCNCC(=O)N(CCCCN)CC(=O)N(CC(N)=O)Cc1ccco1`: 400 µg/mL (≈ 834 µM).
With `CCCCCCCCCCCCCNCC(=O)N(CCCCN)CC(=O)N(CC(N)=O)Cc1ccncc1`, the selectivity ratio in data set [5] turned out to be 4. The CC50 at 72 h in data set [6] came to 104 µg/mL (≈ 195 µM). In the data set with Cryptococcus neoformans, this molecule had an MIC90 of 25 µg/mL (≈ 46.9 µM).
As to `CC(C)=CCC/C(C)=C/CC/C(C)=C/CNCC(=O)N(CCCCN)CC(=O)N(CC(N)=O)Cc1ccco1`, the selectivity ratio in data set [5] stood at 8. Also, the CC50 at 72 h in data set [6] is 800 µg/mL (≈ 1470 µM). The molecule also gave an MIC90 in the data set on Cryptococcus neoformans of 100 µg/mL (≈ 184 µM).
For the molecule `CCCCCCCCCCCCCNCC(=O)N(CCCCN)CC(=O)N(CCCn1ccnc1)CC(N)=O`, the selectivity ratio in data set [5] was 5. Further, the CC50 at 72 h in data set [6] stood at 228 µg/mL (≈ 415 µM). In addition, the MIC90 in the data set on Cryptococcus neoformans is 50 µg/mL (≈ 90.9 µM).
Consider `CCCCCCCCCCCCCNCC(=O)N(C)CC(=O)N(CC(N)=O)Cc1ccco1`, for which the selectivity ratio in data set [5] was found to be 2. In addition, the CC50 at 72 h in data set [6] came out at 21.1 µg/mL (≈ 45.4 µM). Also, the MIC90 in the data set with Cryptococcus neoformans stood at 12.5 µg/mL (≈ 26.9 µM).
For the molecule `CCCCCCCCCCCCCNCC(=O)N(CCCCO)CC(=O)N(CC(N)=O)Cc1cccs1`, the selectivity ratio in data set [5] was 3. Besides, in data set [6], the CC50 at 72 h is 31 µg/mL (≈ 57.5 µM). This molecule also had an MIC90 against Cryptococcus neoformans of 12.5 µg/mL (≈ 23.2 µM).

Source of the values: ChEMBL document CHEMBL4265984, “Improved potency and reduced toxicity of the antifungal peptoid AEC5 through submonomer modification” (Bioorg Med Chem Lett, 2018).
